Measurements from different studies.
Lines come from different studies, so protocols differ.
Target: Ephrin type-B receptor 3 (EPHB3, Homo sapiens, UniProt P54753)
Sequence (P54753 34-998, as in one of the studies): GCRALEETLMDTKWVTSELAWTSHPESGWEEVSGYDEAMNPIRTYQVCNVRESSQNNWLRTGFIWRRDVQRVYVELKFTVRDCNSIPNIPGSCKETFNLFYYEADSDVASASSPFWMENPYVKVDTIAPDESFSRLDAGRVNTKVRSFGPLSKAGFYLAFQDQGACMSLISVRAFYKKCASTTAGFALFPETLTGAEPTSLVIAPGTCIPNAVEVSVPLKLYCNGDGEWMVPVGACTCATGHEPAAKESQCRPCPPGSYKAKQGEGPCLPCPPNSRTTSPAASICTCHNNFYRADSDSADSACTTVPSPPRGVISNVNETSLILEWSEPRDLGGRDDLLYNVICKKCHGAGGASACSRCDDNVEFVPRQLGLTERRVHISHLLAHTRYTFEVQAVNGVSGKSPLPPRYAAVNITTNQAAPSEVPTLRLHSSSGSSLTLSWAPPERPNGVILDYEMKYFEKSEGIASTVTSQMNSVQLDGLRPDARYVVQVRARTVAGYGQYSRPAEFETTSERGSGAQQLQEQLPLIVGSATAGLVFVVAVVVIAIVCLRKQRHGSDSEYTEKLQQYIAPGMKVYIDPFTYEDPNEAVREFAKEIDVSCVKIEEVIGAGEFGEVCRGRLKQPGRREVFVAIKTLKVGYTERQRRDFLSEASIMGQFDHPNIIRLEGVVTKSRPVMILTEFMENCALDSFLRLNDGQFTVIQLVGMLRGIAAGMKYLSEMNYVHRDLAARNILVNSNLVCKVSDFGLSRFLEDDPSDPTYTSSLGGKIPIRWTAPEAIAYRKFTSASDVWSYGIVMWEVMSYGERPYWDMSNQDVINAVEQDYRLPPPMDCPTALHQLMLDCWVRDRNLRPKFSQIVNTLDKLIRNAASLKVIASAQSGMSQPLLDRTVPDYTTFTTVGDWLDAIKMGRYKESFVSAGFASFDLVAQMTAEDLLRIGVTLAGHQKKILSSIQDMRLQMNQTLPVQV

Cc1cc(NC(=O)c2cccc(S(F)(F)(F)(F)F)c2)cc(-n2ccn3nc(-c4cccnc4)cc23)c1 gave a remaining binding of 100% (cell-free assay, competition with immobilised ligand; 1 µM).
Cc1ccc(C(=O)Nc2ccc(CN3CCN(C)CC3)c(C(F)(F)F)c2)cc1C#Cc1cnc2cccnn12 gave a remaining signal of 100% (cell-free assay; 23.5 nM).
CCCS(=O)(=O)Nc1ccc(F)c(C(=O)c2c[nH]c3ncc(-c4ccc(Cl)cc4)cc23)c1F gave an inhibition of < 10% (enzyme activity, inhibitor; 1 µM).
With CC(C)(O)[C@H]1CC[C@H](Nc2ccc3ncc(-c4cccc(C(F)(F)F)c4)n3n2)CC1 the remaining activity was 87.9% (enzyme activity, inhibitor; 1 µM).
CCN(CC)CCNC(=O)c1c(C)[nH]c(/C=C2\C(=O)Nc3ccc(F)cc32)c1C gave an inhibition of 10% (enzyme activity, inhibitor; 10 µM).
The remaining activity of CCCOc1ccc(OC)c(F)c1C(=O)c1ccc(C(=O)N[C@@H]2CNC[C@H]2NC(=O)c2ccc3[nH]ncc3c2)cc1 is reported as 102% (enzyme activity, inhibitor; 10 µM).
With CC(C)(C)C(=O)c1sc(NC2CCCCC2)nc1N the remaining activity was 94% (enzyme activity, inhibitor; 10 µM).
CN([C@@H]1CCc2c(CC(=O)O)c3ccccc3n2C1)S(=O)(=O)c1ccc(F)cc1 has a remaining binding of 88% (cell-free assay, competition with immobilised ligand; 1 µM).
The inhibition of Cn1cncc1C1=CN(c2ncnc3[nH]cnc23)CCS1 is reported as 12.8% (enzyme activity, inhibitor, radiometric; 50 nM).
The remaining activity of O=C(Nc1cnn(-c2csc(C(=O)NC3COC3)c2)c1)Nc1c(F)cccc1Cl is reported as 96.5% (enzyme activity, inhibitor; 5 µM).
With CC(C)(C)c1nc(-c2cccc(NS(=O)(=O)c3c(F)cccc3F)c2F)c(-c2ccnc(N)n2)s1 the remaining activity was 92% (enzyme activity, inhibitor, radiometric; 1 µM).
Cn1nc(C(=O)NCc2ccc(C(=O)O)cc2)cc1-c1ccc2[nH]ccc2c1 gave a remaining binding of 100% (cell-free assay, competition with immobilised ligand; 0.1 µM).
The remaining activity of Cn1c(=O)n(-c2ccc(C(C)(C)C#N)cc2)c2c3cc(-c4cnc5ccccc5c4)ccc3ncc21 is reported as 117% (enzyme activity, inhibitor; 10 µM).
CC(C)CC(=O)N1CCc2nc(-c3ccc(Br)cc3)nc(N(C)Cc3ccccc3)c2C1 gave a remaining binding of 100% (cell-free assay, competition with immobilised ligand; 0.1 µM).
For O=C1Nc2ccc(Cl)cc2C1=Cc1cc(Cl)c(O)c(Cl)c1, the remaining signal was 91% (cell-free assay; 0.5 µM).
The remaining binding of CO[C@@H](C)c1c(Nc2ccc([C@H](N(C)C(=O)C3CCS(=O)(=O)CC3)C(F)(F)F)cc2)cnc2cc(Cl)nn12 is reported as 100% (cell-free assay, competition with immobilised ligand; 1 µM).
The remaining activity of COc1cc(Cl)c(C(=O)N[C@@H](CN[C@H]2CC[C@@H](N)CC2)Cc2ccc(C#N)cc2)cc1-c1ccc(CN[C@H](C)c2ccc(C)cc2)o1 is reported as 97% (enzyme activity, inhibitor; 1 µM).
COc1cc(Nc2cnc(C#N)c(O[C@H](C)CN(C)C)n2)ncc1-c1cnn(C)c1 gave a remaining activity of 68% (enzyme activity, inhibitor, radiometric; 1 µM).
The remaining binding of CN(C)C(=O)Cn1cc(-c2nc(C3(c4ccc(-c5cnc(N)nc5)cc4)CC3)no2)cn1 is reported as 95% (cell-free assay, competition with immobilised ligand; 1 µM).
The remaining signal of Clc1ccc(Nc2nnc(Cc3ccncc3)c3ccccc23)cc1 is reported as 65.1% (cell-free assay; 0.5 µM).
